Reference: PMC7813200 (Neuro-oncology Advances, 2020)
“Also recorded” adds a separate entry of the source.

How the values were obtained:
MGG8 cells [1] = experiment: cell viability WST-1, MGG8; assay type: cell-based, human; details: 72 h
T98G cells [2] = experiment: cells in S phase, BrdU incorporation, T98G; assay type: cell-based, human
MGG8 cells [3] = experiment: cells in S phase, BrdU incorporation, MGG8; assay type: cell-based, human; details: NOC 3 μM
[4] = tested on: COLO205 cell-derived subcutaneous xenografts; experiment: COLO205 xenograft flank tumor model; assay type: in vivo, mouse
CD1 mice = experiment: maximal tolerated dose and dose range finding; assay type: in vivo, mouse; details: bidaily i.p. 20 mg/kg, 5 days/week for 4 weeks
In short: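 CD1 mice dosed i.p. at 5, 10, 20, 50, 100 or 150 mg/kg, or with the corresponding volume of no-drug formulation (vehicle). Monitored for signs of general distress. Regimen 2: 20 mg/kg i.p. bidaily, 5 days/week for 4 weeks.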

COLO205 cells = experiment: NCI-60 cancer cell panel, COLO205; assay type: cell-based; details: Homo sapiens, COLO 205
[5] = tested on: tubulin (colchicine site); experiment: [3H]colchicine binding to purified tubulin; details: 5 μM compound; mean of n = 3
PDGFB-glioma = experiment: RCAS/tv-a PDGFB glioma mouse model; assay type: in vivo; details: for tumor density by olig-2 immunostaining: each arm at its regimen (ST-401 regimen 2; TMZ 50 mg/kg); for necrotic area: end-stage histopathology, each arm at its regimen
[6] = tested on: six human glioma cell lines (SF-268, SF-295, SF-539, SNB-19, SNB-75, U251); experiment: NCI-60 cell line panel, six glioma lines; assay type: cell-based; details: read-out: IC50s (growth inhibition, TGI50 in Figure 2A)
tubulin = tubulin assembly, pelleting assay; assay type: biochemical; details: compared to ST-360
In short: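 Tubulin assembly assessed by pelleting assay, with release of free tubulin measured. Mean ± SEM from 3 to 5 experiments.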

[7] = pharmacokinetics, plasma and brain by LC-MS; assay type: in vivo, mouse
T98G cells [8] = experiment: cell viability WST-1, T98G; assay type: cell-based; details: Homo sapiens, 72 h, read-out: IC50, overall cell viability
HCT116 cells = experiment: live cell imaging of MT assembly rates; assay type: cell-based, human
In short: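 HCT116 cells expressing EB1-GFP to label growing microtubule ends. Imaged at a single Z-plane at 500-ms intervals. Assembly rates scored in interphase cells by particle tracking, before treatment and again after compound wash-out (POST).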

[9] = tested on: PD-glioma isolates (proneural, mesenchymal, classical, MGG8); experiment: viability of PD-glioma isolates; assay type: cell-based; details: Homo sapiens, read-out: IC50, antitumor activity (viability, WST-1)
S24 PD-glioma cells [10] = experiment: tumor microtube; assay type: cell-based, human; details: Y-27632 50 μM
In short: (§1)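 GFP-expressing patient-derived S24 and BG5 glioma cells treated with increasing test-compound concentrations (e.g. 30 and 300 nM) or controls: DMSO 1% vehicle, Y-27632 50 μM, nocodazole 300 nM. Stained with Ho342/EthD2. TM number and length per cell quantified semi-automatically from immunofluorescence images via a machine learning-based workflow. Two-way ANOVA, Tukey post-test.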

S24 PD-glioma cells [11] = experiment: cell death of S24 PD-glioma; assay type: cell-based, human; details: Y-27632 50 mM (as printed in Figure S3), 24 h
In short: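 GFP-expressing patient-derived S24 glioma cells treated alongside vehicle (DMSO 1%), then stained with Ho342 and EthD2 and imaged by fluorescence microscopy.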

BG5 PD-glioma cells = experiment: tumor microtube; assay type: cell-based, human; details: Y-27632 50 μM
In short: as §1

In the case of `COC(=O)Nc1nc2ccc(C(=O)c3cccs3)cc2[nH]1` [NOC, nocodazole, reference compound], the “reduction of cell viability” value (MGG8 cells [1]; NOC 3 µM, WST-1) is reported as 18%, the “effect on number of cells in S phase” value (T98G cells [2]; NOC 3 μM, BrdU) is reported as “Lack of response” and the “effect on number of cells in S phase” value (MGG8 cells [3]) is reported as “reduce; also recorded: overall less active”.

In the case of `CCn1c2ccccc2c2cc(C(O)c3cccc4ncccc34)ccc21` (centres unmarked) [ST-401, (9‐ethyl‐9H‐carbazol‐3‐yl)(quinolin‐5‐yl)methanol], the “treated tumors that stopped growing despite ending the treatment” value ([4]; Regimen 2) is reported as “approximately 50%”, the “life-expectancy / survival of treated mice” value ([4]; Regimen 2, n = 10 mice per arm) is reported as “significant increase in average survival; also recorded: doubling” and the “time without recurrence after ending treatment” value ([4]; tumors that stopped growing) is reported as ≥ 28 days. The IC50 (MGG8 cells [1]; Homo sapiens, read-out: IC50, overall cell viability) was 14 nM, the “adverse effects (Regimen 2)” value (CD1 mice) was “did not trigger adverse effects” and the IC50 (COLO205 cells) was 38 nM. The “competition for [3H]colchicine binding to tubulin” value [5] was 89%, the average survival (PDGFB-glioma; ST-401+RT arm) was 50 days and the average survival (PDGFB-glioma; ST-401+TMZ arm) was 46 days. The “effect on average median survival, single agent” value (PDGFB-glioma; ST-401 regimen 2) was “did not affect average median survival”, the “enhancement of the therapeutic efficacy of RT” value (PDGFB-glioma; ST-401 regimen 2 + RT single dose 10-Gy) was 66% and the “enhancement of the therapeutic efficacy of TMZ” value (PDGFB-glioma; ST-401 regimen 2 + TMZ 50 mg/kg) was 60%. The “increase in mitotic figures versus control arm” value (PDGFB-glioma; ST-401 regimen 2, H&E, end stage) was 69%, the “increase in tumor density (relative area of HA expression)” value (PDGFB-glioma; ST-401 regimen 2, semi-quantitative IHC) was 54% and the “tumor density by olig-2 immunostaining” value (PDGFB-glioma) was “increase”. For the same compound, the necrotic area (PDGFB-glioma) was “did not reach significance”, the IC50 [6] was 23 to 69 nM and the “MT disassembly (Δ release of free tubulin)” value (tubulin) was “greater MT disassembly”. For the same compound, the “time plasma levels remained above 250 nM” value ([7]; bidaily i.p. injections of 20 mg/kg) was “approximately 16 h”, the half-life ([7]; mouse, brain, ip, 150 mg/kg) was ~6 h and the “concentration reached in brain” value ([7]; single i.p. 150 mg/kg) was “micromolar concentrations”. For the same compound, the “concentration reached in brain” value ([7]; single i.p. 20 and 5 mg/kg, 30 min) was “micromolar concentrations”, the plasma concentration ([7]; three i.p. injections of 20 mg/kg separated by 8 and 16 h, over 24 h) was “above 250 nM” and the “response on number of cells in S phase” value (T98G cells [2]; 72 h, BrdU incorporation, concentration-response) was “absent”. For the same compound, the IC50 (T98G cells [8]) was 36 nM, the “time for MT assembly to reach initial rates after wash-out” value (HCT116 cells; 100 nM, after wash-out) was ≤ 15 min and the “reduction in MT assembly rate” value (HCT116 cells; 100 nM, interphase cells, compared to NOC 100 nM) was “milder reduction”. For the same compound, the “inhibition of MT assembly” value (HCT116 cells; 200 nM, within 15 min) was “completely and reversibly inhibited all MT assembly” and the IC50 [9] was 24 to 47 nM.

With `Cn1nnc2c(C(N)=O)ncn2c1=O` [TMZ, temozolomide, reference compound] the average median survival (PDGFB-glioma; TMZ 50 mg/kg once per day, 5 days/week for 4 weeks, control 20 days) was 30 days, the “extension of average median survival” value (PDGFB-glioma; TMZ 50 mg/kg once per day, 5 days/week for 4 weeks, versus control) was 50% and the “tumor density by olig-2 immunostaining” value (PDGFB-glioma) was “increase”. For the same compound, the necrotic area (PDGFB-glioma) was “unchanged”.

With `C[C@@H](N)[C@H]1CC[C@H](C(=O)Nc2ccncc2)CC1` [Y-27632] the “effect on TM length/cell” value (S24 PD-glioma cells [10]) was “increased”, the “effect on TM number/cell” value (S24 PD-glioma cells [10]) was “increased” and the “effect on cell death / viability” value (S24 PD-glioma cells [11]) was “did not affect cell viability”. The “effect on TM length/cell” value (BG5 PD-glioma cells) was “increased” and the “effect on TM number/cell” value (BG5 PD-glioma cells) was “increased”.
